Columns and labels:
[1] = Antiproliferative activity against human MDA468 cells after 3 days by MTS assay; assay type: functional, cell-based; settings: MDA-MB-468, 72 h
How it was run: (§1)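 Cells seeded in 96-well plates for 24 h, then treated with vehicle or a range of compound doses for 3 days. Viable cell density read by MTS assay. IC50 taken from plots of percent inhibition versus vehicle control.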

LNCaP = test: Antiproliferative activity against human LNCAP cells after 3 days by MTS assay; assay type: functional, cell-based; settings: 72 h; how it was run: as §1
[2] = target: Serine/threonine-protein kinase mTOR (Homo sapiens, UniProt P42345); test: Inhibition of FKBP12-independent human recombinant mTOR expressed in HEK293 cells using His6-S6K1 as a substrate by DELFIA assay; assay type: cell-based
How it was run: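 Recombinant mTOR kinase activity measured with no FKBP12 present, with vehicle or a range of compound doses. IC50 derived by plotting percent inhibition relative to control.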

Row | IC50 (LNCaP) [nM] | IC50 [2] [nM] | Compound | IC50 [1] [nM]
1 | 13 | 2500 | CC[C@@H]1/C=C/C=C/C=C(\C)[C@@H](OC)C[C@@H]2CC[C@@H](C)[C@@](O)(O2)C(=O)C(=O)N2CCCC[C@H]2C(=O)O[C@H]([C@H](C)C[C@@H]2CC[C@@H](OC(=O)C(C)(CO)CO)[C@H](OC)C2)CC(=O)[C@H](C)/C=C(\C)[C@@H](O)[C@@H](OC)C(=O)[C@H](C)C1 [HOMOTEMSIROLIMUS B] | 5
2 | 0.5 | 1760 | CO[C@H]1C[C@@H]2CC[C@@H](C)[C@@](O)(O2)C(=O)C(=O)N2CCCC[C@H]2C(=O)O[C@H]([C@H](C)C[C@@H]2CC[C@@H](OC(=O)C(C)(CO)CO)[C@H](OC)C2)CC(=O)[C@H](C)/C=C(\C)[C@@H](O)[C@@H](OC)C(=O)[C@H](C)C[C@H](C)/C=C/C=C/C=C/1C [TEMSIROLIMUS] | 8
3 | 8 | 2100 | CC[C@@H]1/C=C(\C)[C@@H](O)[C@@H](OC)C(=O)[C@H](C)C[C@H](C)/C=C/C=C/C=C(\C)[C@@H](OC)C[C@@H]2CC[C@@H](C)[C@@](O)(O2)C(=O)C(=O)N2CCCC[C@H]2C(=O)O[C@H]([C@H](C)C[C@@H]2CC[C@@H](OC(=O)C(C)(CO)CO)[C@H](OC)C2)CC1=O [HOMOTEMSIROLIMUS C] | 5
4 | 2.5 | 1800 | CC[C@@H]1CC[C@H]2C[C@H](OC)/C(C)=C/C=C/C=C/[C@@H](C)C[C@@H](C)C(=O)[C@H](OC)[C@H](O)/C(C)=C/[C@@H](C)C(=O)C[C@@H]([C@H](C)C[C@@H]3CC[C@@H](OC(=O)C(C)(CO)CO)[C@H](OC)C3)OC(=O)[C@@H]3CCCCN3C(=O)C(=O)[C@]1(O)O2 [HOMOTEMSIROLIMUS A] | 1

Reference: ChEMBL document CHEMBL1772963, “Isolation and structure of homotemsirolimuses A, B, and C” (J Nat Prod, 2011)
